Screening data as filed in PubChem.
FAS TE block: FAS thioesterase domain inhibitors, primary screen, biochemical, fluorescence intensity, uHTS. Fatty acid synthase (Homo sapiens), P49327. recombinant FAS-TE, OMFH fluorogenic substrate, fluorescence endpoint. inhibition, % at 15 µM. 360,000 compounds, 0.67% hits;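 active means compounds whose normalised, plate-corrected inhibition of enzyme fluorescence in the single-dose primary screen is 50% or more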;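 further: 0% = DMSO with enzyme and 100% = substrate without enzyme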
CendR NRP1 mod: modulators of CendR peptide binding to NRP-1, primary screen, biochemical, fluorescence polarization, uHTS. FAM-RPARPAR peptide binding to NRP-1. inhibition, % at 25 µM. 360,000 compounds, 0.85% hits. AID 602438, 2012;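 active means inhibition or corrected inhibition above about 18%, plus a signal ratio from 0.5 to 1.5, limit read from the data, passing the limit was not always enough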
Target sequence (O14786 whole entry, looked up): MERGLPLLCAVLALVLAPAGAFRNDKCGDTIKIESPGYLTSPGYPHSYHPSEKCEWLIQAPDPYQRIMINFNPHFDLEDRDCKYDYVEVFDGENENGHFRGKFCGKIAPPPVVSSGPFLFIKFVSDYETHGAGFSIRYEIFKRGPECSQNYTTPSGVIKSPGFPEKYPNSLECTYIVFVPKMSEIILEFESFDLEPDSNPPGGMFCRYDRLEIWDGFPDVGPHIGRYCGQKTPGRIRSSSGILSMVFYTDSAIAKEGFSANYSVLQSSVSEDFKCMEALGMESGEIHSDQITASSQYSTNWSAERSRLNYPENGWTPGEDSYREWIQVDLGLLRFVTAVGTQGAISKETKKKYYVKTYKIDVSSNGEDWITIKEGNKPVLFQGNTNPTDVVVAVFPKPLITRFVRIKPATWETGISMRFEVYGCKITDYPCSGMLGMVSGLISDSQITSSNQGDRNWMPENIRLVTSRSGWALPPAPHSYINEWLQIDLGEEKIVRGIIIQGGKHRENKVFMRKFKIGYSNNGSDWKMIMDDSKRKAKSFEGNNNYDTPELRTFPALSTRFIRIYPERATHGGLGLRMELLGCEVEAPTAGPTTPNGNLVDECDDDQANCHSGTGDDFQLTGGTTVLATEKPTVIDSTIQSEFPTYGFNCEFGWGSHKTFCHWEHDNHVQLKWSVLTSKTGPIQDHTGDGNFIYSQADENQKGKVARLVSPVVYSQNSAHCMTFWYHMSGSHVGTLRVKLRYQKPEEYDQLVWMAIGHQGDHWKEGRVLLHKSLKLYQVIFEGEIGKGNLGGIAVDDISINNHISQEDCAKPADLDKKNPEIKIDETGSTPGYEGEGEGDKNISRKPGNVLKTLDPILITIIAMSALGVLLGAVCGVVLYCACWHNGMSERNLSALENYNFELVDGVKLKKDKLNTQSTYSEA
CaV13 FRET inh: Primary screen for inhibitors of IQ motif and Ca2+-dependent inactivation inhibitor domain binding in CACNA1D, Förster resonance energy transfer in living cells, …; HEK cells, CFP/YFP FRET ICDI-IQ, plate reader, 10 min; percent FRET-ratio fall versus neutral wells; inhibition, % at 12.3 µM; 340,000 compounds, 0.098% hits; AID 743397;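 active means mean replicate inhibition of at least 30% and at least 1% of replicates passing that level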;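 further: 0% = median of the neutral control wells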
ADAM17 inh: ADAM17 inhibitors, primary screen, biochemical, QFRET. Disintegrin and metalloproteinase domain-containing protein 17 (Homo sapiens), P78536. recombinant ADAM17, EDANS/DABCYL FRET peptide cleavage. inhibition, % at 6.95 µM. 370,000 compounds, 0.83% hits. AID 720648, 2013;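 active means inhibition above the mean of compounds lying between control limits plus 3 SD, set per campaign, cut at about 8.5% in these data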;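 further: 0% = DMSO-only wells as the low control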
Arrestin-AP2 inh: inhibitors of beta-arrestin/AP2 binding, primary screen, biochemical, GPCR trafficking, flow cytometry; beta-arrestin 1 C-terminal peptide binding to AP2 beta2-adaptin appendage (human); FITC-arrestin peptide / GST-AP2 beads; AP2 beta2 appendage carries R879A mutation; inhibition, % at 10 µM; 340,000 compounds, 0.31% hits;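 active means inhibition above a set limit, near 3 SD of compounds lacking own fluorescence, cut at about 54% in these data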;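 further: plate controls were DMSO wells for no effect and 5 µM unlabelled arrestin peptide for full effect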
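System: GST-AP2 R879A glutathione beads. Medium: PBS with 0.05% Tween 20 and 0.1% BSA. Also added: FITC-arrestin peptide, 50 nM. Incubation: 12 min plus 1 h, RT. Measured by: high-throughput flow cytometry of beads, ex 488, em 535 nm. Evaluation: percent drop in bead-associated FITC signal.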
ADAM10 inh: human ADAM10 inhibitors, primary screen, biochemical, QFRET, HTS; Disintegrin and metalloproteinase domain-containing protein 10 (Homo sapiens), O14672; recombinant ADAM10, EDANS/DABCYL FRET peptide cleavage, 3 h; inhibition, % at 7 µM; 370,000 compounds, 0.62% hits; AID 720582, 2013;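 active means inhibition above a per-campaign cutoff equal to the mean of compounds falling between control-based bounds plus 3 SD, cut at about 20% in these data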;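 further: 0% = DMSO wells while the 100% control is not disclosed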
An asterisk follows results filed as active; i = inactive; . = not tested or not shown; ! = a repeat was not active. This is a sample that favours compounds with a hit; in the whole collection about 2.9% have one here.

SMILES | FAS TE block | CendR NRP1 mod | CaV13 FRET inh | ADAM17 inh | Arrestin-AP2 inh | ADAM10 inh
CC(=O)Nc1ccc(-c2ccnc3c2CC(C(=O)NCc2cccc(Cl)c2)O3)cc1 (stereo not given) | 3.9 | -12.0 | -5.6 | -1.5 | . | 3.1
CCOC(=O)c1c(NC(=O)CSc2nnc(-c3c[nH]c4ccccc34)n2CCOC)sc2c1CCCCC2 | 19.6 | 2.6 | -5.4 | -0.8 | -5.9 | 4.8
O=[N+]([O-])c1ccc(-n2nnnc2CN2CCCCC2)cc1 | -1.8 | 24.2* | -3.4 | -0.2 | 5.8 | -9.4
C=CCn1c(-c2ccc(Cl)cc2)cnc1SC(C)C(N)=O (stereo not given) | -4.8 | 19.4* | -9.0 | -2.5 | -10.5 | -14.8
CCc1ccc(NC(=O)CCn2nc(C)c(S(=O)(=O)N3CCCCC3)c2C)cc1 | 5.8 | 23.8* | -3.2 | -2.5 | 2.8 | 7.1
O=S1(=O)CCOC[C@H](Cc2ccccc2)N1Cc1cccc(Cl)c1 | 31.8 | 13.2 | -12.2 | 3.9 | 23.1 | 3.6
COC(=O)C[C@@H]1CC[C@H](NC(=O)CC2CC2)[C@@H](CO)O1 | . | 3.4 | -4.2 | -4.2 | . | -3.6
COc1ccccc1N(C(=O)CNC(=O)c1ccco1)C(C(=O)NC1CCCC1)c1ccco1 (stereo not given) | -3.2 | 17.9* | -2.9 | 0.1 | -1.8 | -3.0
CC(C)CNc1oc(-c2ccco2)nc1C#N | -1.0 | 22.4* | -4.2 | -88.9 | 0.9 | -265.7
COc1ccccc1C(=O)N1CCN(C(=O)[C@@H](Cc2ccccc2)NC(=O)[C@H]2O[C@@H](n3ccc(N)nc3=O)[C@H](O)[C@@H]2O)CC1 | . | . | -2.7 | -2.8 | . | -7.9
COc1ccc(C(=S)N2CCOCC2)cc1OC(=O)c1cc([N+](=O)[O-])c(C)c([N+](=O)[O-])c1 | 28.1 | 28.0* | -4.2 | -2.6 | -6.0 | -3.9
O=C(NCc1ccco1)C1CCCN(S(=O)(=O)c2ccc(F)cc2)C1 (stereo not given) | . | . | . | 3.0 | . | 10.5
O=C(/C=C/c1cccc(Br)c1)OCC(=O)N1CCN(c2ccccc2)CC1 | 11.0 | 27.1* | -5.1 | 1.4 | -8.4 | 2.6
COc1ccc(NC(=O)CN2CCN(c3c(C)cc(C)cc3C)CC2)cc1 | 26.1 | 37.4* | -10.1 | 1.7 | 29.8 | 5.0
Cc1ccc(S(=O)(=O)N2CCC(C(N)=O)CC2)cc1[N+](=O)[O-] | -2.5 | 27.2* | -2.1 | -5.2 | -8.2 | -11.8
N#Cc1c(-c2ccccc2)[nH]c(=O)[nH]c1=O | -1.9 | 27.4* | -2.3 | -4.2 | 8.7 | -5.5
Cc1ccccc1-c1cccc2[nH]c3c(c12)CCN1C(=O)[C@H]2[C@H](C)ON(C)[C@H]2C[C@@H]31 | . | . | -4.5 | -146.6 | . | i
Cc1noc(C)c1C(=O)Nc1ccc(F)cc1 | -2.0 | 40.8* | -2.1 | -0.6 | 5.0 | -1.0
COCCCNC(=O)C[C@H]1C[C@@]2(C(=O)OC)C(=C[C@H](C3CCCC3)O[C@@H]2C)N(Cc2ccc(Cl)cc2Cl)C1=O | . | . | . | 1.0 | . | 9.9
CCOC(=O)c1c(C)[nH]c(C(=O)OC(C)C(=O)NC2CCCCC2C)c1C (stereo not given) | -5.4 | -1.1 | -2.6 | -1.9 | -13.6 | -9.7
N#Cc1ccccc1NC(=O)C1CCCO1 (stereo not given) | -11.7 | -3.2 | -5.9 | -2.7 | . | -21.1
Cc1cc(=O)n(Cc2ccco2)c(=S)[nH]1 | -7.4 | -3.4 | -7.0 | -4.8 | . | -19.2
COc1ccc(C2CCc3cc4c(cc3C2=NO)OCO4)cc1OC (stereo not given) | -4.3 | -11.7 | -9.7 | -0.5 | . | 6.2
COc1ccc(-c2c(-c3ccsc3)oc3ccc(N4CCOCC4)cc23)cn1 | 21.1 | 6.3 | -5.6 | -44.2 | -6.7 | -144.6
COc1ccc(NC2CCCN(C(=O)CSc3ccncc3)C2)cc1 (stereo not given) | -3.2 | 23.0* | -5.4 | -2.0 | 9.3 | -5.5
SMILES | FAS TE block | CendR NRP1 mod | CaV13 FRET inh | ADAM17 inh | Arrestin-AP2 inh | ADAM10 inh
C#CCOCCOCCOCCNc1nc(N2CCN(C(=O)CCCCCCCCCCNC(=O)[C@H](CO)n3cc(CCCSC)nn3)CC2)nc(N2CCN(C(=O)CCCCCCCCCCNC(=O)[C@H](CCCN=C(N)N)n3cc(C[C@@H](C)CC)nn3)CC2)n1 | -114.9 | 25.1* | . | . | -30.3 | .
O=[N+]([O-])c1cccc(S(=O)(=O)N/N=C\c2ccc3c(c2)OCO3)c1 | 7.4 | 13.6 | . | -1.8 | -8.7 | 4.1
Cc1cc(C)n2c(Nc3ccc4c(c3)OCCO4)c(-c3ccccn3)nc2n1 | -8.9 | 20.6* | -10.8 | -4.0 | . | -23.4
Nc1ccc(C#Cc2c(-c3ccsc3)oc3ccc(N4CCOCC4)cc23)cc1 | 28.2 | 26.0* | -7.7 | -193.9 | 32.2 | i
CC1(Cc2cccc(F)c2)C(=O)Nc2ccc(S(=O)(=O)NC3CCCCC3)cc21 (stereo not given) | 12.5 | 7.7 | -10.4 | 2.9 | . | 7.2
CCOC(=O)C(N=Nc1nn[nH]n1)C(C)=O (stereo not given) | -5.6 | 18.6 | -4.8 | -5.5 | . | -15.2
CCOCCn1c(C)c(C(=O)OCC)c2cc(O)c3ccccc3c21 | 1.3 | -4.4 | -5.5 | -0.7 | -7.2 | -12.6
CCOC(=O)C1CCN(S(=O)(=O)c2ccc3c(c2)CCN3C(C)=O)CC1 | 1.5 | 8.6 | -5.5 | 1.2 | -3.4 | -8.9
Cc1ccc(C)c(S(=O)(=O)N2CCN(C(=O)CSc3ccccc3F)CC2)c1 | 8.7 | 23.7* | -5.7 | -0.9 | 6.2 | -3.6
Cc1ccc(CNC(=O)CSc2n[nH]c(N)n2)cc1 | -6.8 | 23.7* | -3.7 | -3.4 | -1.9 | 5.1
C=CC[C@@H](CC(=O)N(CCO)Cc1ccccc1)C(=O)NC[C@@H](OC(=O)[C@@H](CC=C)Cc1ccc(F)cc1)c1ccccc1 | 14.7 | 6.0 | -3.4 | 10.0* | 18.2 | 19.6
Cc1ccc(C)c(N2CCN(C3C(=O)Nc4ccccc4-n4nnnc43)CC2)c1 (stereo not given) | . | 0.1 | -6.7 | -2.5 | . | -3.3
CCOC(=O)C1=C[C@@H](C(C)(C)C)N(S(=O)(=O)c2ccc([N+](=O)[O-])cc2)[C@H]1c1ccccc1 | 35.8 | 22.7* | -5.0 | 2.5 | . | 6.7
CCOc1c(CNCCCSc2nc(C)cc(C)n2)cccc1OC | -3.5 | 17.8 | -4.5 | -2.0 | -3.3 | -7.0
COc1ccc(CNC(=O)COC(=O)CN2C(=O)C3CC=CCC3C2=O)cc1 (stereo not given) | -6.7 | 16.4 | -5.9 | -4.6 | -8.8 | -17.0
CCCCOc1cccc(-c2cc(C(=O)NNC(=S)NCC)c3ccccc3n2)c1 | 74.0* | -2.6 | -3.3 | -15.1 | 13.6 | -39.1
Cn1nc(-c2ccccn2)nc2c(=O)n(C)c(=O)nc1-2 | -1.4 | 28.2* | -4.2 | -6.1 | 5.2 | -5.9
Cc1noc(NS(=O)(=O)c2ccc(NC(=O)/C=C/c3ccc(C(C)C)cc3)cc2)c1C | 1.7 | 3.9 | . | 4.4 | 9.7 | 3.4
